According to ChEMBL document CHEMBL4028913, “Discovery of Novel Potent VEGFR-2 Inhibitors Exerting Significant Antiproliferative Activity against Cancer Cell Lines” (J Med Chem, 2018):
The source made the active and inactive calls. No cut-off for these calls is given here.

Experiments:
[1] = Potency index, ratio of sorafenib GI50 to test compound GI50 for human non-small cell lung cancer cells; type: functional
Summary of the method: (§1)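 GI50 is the concentration giving 50% reduction in net protein increase relative to control. Potency index is the reference-drug GI50 divided by the test-compound GI50.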

A498 = assay: Cytotoxicity against human A498 cells after 48 hrs by SRB assay; type: functional; details: A498, 48 h
Summary of the method: (§2)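 NCI-60 panel; cells grown in RPMI 1640 with 5% FBS and 2 mM L-glutamine, plated at 5000–40 000 cells/well by doubling time, preincubated 24 h (37 °C, 5% CO2). Drug added at five concentrations, 1-log steps from 10−4 to 10−8 M, for 48 h. Fixed with TCA, stained with 0.4% SRB, absorbance read at 515 nm. Percent growth computed against time-zero and untreated controls; GI50, TGI and LC50 derived.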

MDA-MB-231 = assay: Cytotoxicity against human MDA-MB-231 cells after 48 hrs by SRB assay; type: functional; details: MDA-MB-231, 48 h; summary of the method: as §2
[2] = target: Ephrin type-A receptor 7 (Homo sapiens) (UniProt Q15375); assay: Inhibition of human EPHA7 at 0.5 uM relative to control
Chain of Ephrin type-A receptor 7 (Homo sapiens) (Q15375 28-998 limits assumed): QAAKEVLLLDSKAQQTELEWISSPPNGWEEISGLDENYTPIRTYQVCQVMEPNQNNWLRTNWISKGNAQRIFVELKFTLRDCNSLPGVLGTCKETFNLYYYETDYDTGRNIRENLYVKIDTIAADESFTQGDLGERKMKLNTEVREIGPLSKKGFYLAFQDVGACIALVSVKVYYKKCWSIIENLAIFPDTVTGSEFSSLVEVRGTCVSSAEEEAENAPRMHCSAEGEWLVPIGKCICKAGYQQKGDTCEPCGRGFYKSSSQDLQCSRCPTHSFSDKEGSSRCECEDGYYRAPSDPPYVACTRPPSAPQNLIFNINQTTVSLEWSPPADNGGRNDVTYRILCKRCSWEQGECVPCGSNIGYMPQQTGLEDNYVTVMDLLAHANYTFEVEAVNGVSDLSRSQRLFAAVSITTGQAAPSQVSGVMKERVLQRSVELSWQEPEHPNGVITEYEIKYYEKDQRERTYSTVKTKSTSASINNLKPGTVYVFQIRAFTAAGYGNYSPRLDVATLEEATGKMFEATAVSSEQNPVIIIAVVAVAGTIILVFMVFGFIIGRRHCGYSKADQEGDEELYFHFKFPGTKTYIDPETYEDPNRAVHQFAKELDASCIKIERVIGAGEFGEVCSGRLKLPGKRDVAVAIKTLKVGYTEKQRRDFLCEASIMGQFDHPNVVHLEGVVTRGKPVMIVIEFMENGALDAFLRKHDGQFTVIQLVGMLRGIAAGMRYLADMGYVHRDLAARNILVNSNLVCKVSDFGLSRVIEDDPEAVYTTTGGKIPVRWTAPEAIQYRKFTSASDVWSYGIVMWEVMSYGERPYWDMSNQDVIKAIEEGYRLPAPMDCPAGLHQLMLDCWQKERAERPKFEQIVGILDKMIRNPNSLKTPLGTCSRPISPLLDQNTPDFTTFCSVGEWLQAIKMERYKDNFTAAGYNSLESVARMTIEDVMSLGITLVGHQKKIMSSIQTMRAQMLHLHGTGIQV

NCI-H226 = assay: Cytotoxicity against human NCI-H226 cells after 48 hrs by SRB assay; type: functional; details: NCI-H226, 48 h; summary of the method: as §2
[3] = target: Ephrin type-A receptor 4 (Homo sapiens) (UniProt P54764); assay: Inhibition of human EPHA4 at 0.5 uM relative to control
NCI/ADR-RES [4] = assay: Potency index, ratio of sorafenib GI50 to test compound GI50 for human NCI-ADR-RES cells; type: functional; summary of the method: as §1
HOP-92 = assay: Cytotoxicity against human HOP92 cells after 48 hrs by SRB assay; type: functional; details: HOP-92, 48 h; summary of the method: as §2
786-0 = assay: Cytotoxicity against human 786-0 cells after 48 hrs by SRB assay; type: functional; details: 786-0, 48 h; summary of the method: as §2
MDA-MB-435 = assay: Growth inhibition of human MDA-MB-435 cells after 72 hrs by CellTiter-Glo assay; type: functional, cell-based; details: MDA-MB-435, 72 h
Summary of the method: (§3)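 Cells in exponential phase seeded at 2000–4000 cells/well, then exposed 72 h at 37 °C, 5% CO2 with 0.1% final DMSO. Single-point screen at 10 μM final. […] Read-out was CellTiter-Glo luminescence.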

[5] = Potency index, ratio of sunitinib GI50 to test compound GI50 for human renal cancer cells; type: functional, Renal cancer cell
[6] = target: Mitogen-activated protein kinase kinase kinase kinase 5 (Homo sapiens) (UniProt Q9Y4K4); assay: Inhibition of human KHS at 0.5 uM relative to control
Chain of Mitogen-activated protein kinase kinase kinase kinase 5 (Homo sapiens) (Q9Y4K4 whole entry, looked up): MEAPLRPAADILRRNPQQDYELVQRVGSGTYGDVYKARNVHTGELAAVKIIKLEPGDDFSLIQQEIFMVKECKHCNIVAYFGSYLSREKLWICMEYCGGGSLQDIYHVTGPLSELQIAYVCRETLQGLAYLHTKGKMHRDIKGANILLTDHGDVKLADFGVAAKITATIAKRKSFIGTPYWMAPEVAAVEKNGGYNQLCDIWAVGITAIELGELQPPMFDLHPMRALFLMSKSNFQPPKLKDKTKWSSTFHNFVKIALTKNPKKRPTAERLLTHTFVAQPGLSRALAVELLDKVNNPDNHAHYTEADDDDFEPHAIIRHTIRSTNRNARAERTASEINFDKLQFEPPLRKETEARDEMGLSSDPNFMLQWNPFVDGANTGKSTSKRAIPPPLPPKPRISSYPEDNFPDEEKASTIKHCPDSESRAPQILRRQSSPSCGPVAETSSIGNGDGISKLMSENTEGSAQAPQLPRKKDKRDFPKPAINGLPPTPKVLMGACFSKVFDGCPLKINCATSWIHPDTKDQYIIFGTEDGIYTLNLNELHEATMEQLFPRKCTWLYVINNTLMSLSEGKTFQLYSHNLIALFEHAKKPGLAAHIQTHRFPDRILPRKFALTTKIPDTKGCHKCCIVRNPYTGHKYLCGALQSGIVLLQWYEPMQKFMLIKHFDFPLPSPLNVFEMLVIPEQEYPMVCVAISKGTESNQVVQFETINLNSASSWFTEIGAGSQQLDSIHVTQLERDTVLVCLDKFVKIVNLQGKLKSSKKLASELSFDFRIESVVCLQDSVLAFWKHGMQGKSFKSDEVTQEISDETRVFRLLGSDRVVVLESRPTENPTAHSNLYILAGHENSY

M14 = assay: Cytotoxicity against human M14 cells after 48 hrs by SRB assay; type: functional; details: M14, 48 h; summary of the method: as §2
OVCAR-5 = assay: Cytotoxicity against human OVCAR5 cells after 48 hrs by SRB assay; type: functional; details: OVCAR-5, 48 h; summary of the method: as §2
NCI-H460 = assay: Cytotoxicity against human NCI-H460 cells after 48 hrs by SRB assay; type: functional; details: NCI-H460, 48 h; summary of the method: as §2
SNB-75 = assay: Cytotoxicity against human SNB75 cells after 48 hrs by SRB assay; type: functional; details: SNB-75, 48 h; summary of the method: as §2
[7] = target: Proto-oncogene tyrosine-protein kinase Src (Homo sapiens) (UniProt P12931); details: at 0.5 µM
Chain of Proto-oncogene tyrosine-protein kinase Src (Homo sapiens) (P12931 2-536 limits assumed): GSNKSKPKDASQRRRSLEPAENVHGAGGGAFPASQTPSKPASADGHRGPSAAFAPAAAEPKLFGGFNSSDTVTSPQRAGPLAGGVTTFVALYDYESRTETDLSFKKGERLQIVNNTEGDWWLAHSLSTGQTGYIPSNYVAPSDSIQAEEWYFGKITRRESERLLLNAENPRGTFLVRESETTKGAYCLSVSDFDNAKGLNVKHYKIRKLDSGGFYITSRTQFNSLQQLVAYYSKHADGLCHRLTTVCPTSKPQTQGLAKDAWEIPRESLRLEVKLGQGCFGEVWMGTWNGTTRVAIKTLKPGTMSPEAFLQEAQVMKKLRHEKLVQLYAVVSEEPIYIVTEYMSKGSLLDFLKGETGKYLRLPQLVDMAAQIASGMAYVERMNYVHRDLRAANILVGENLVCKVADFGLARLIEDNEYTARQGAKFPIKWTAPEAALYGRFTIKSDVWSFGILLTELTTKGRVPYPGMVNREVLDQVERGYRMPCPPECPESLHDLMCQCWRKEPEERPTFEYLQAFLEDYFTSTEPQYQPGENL

[8] = Potency index, ratio of sunitinib GI50 to test compound GI50 for human non-small cell lung cancer cells; type: functional
[9] = Potency index, ratio of sorafenib GI50 to test compound GI50 for human colon cancer cells; type: functional, Colon cancer cell; summary of the method: as §1
Melanoma cell = assay: Potency index, ratio of sorafenib GI50 to test compound GI50 for human melanoma cells; type: functional; summary of the method: as §1
[10] = Potency index, ratio of sunitinib GI50 to test compound GI50 for human prostate cancer cells; type: functional, Prostate cancer cell
SR = assay: Cytotoxicity against human SR cells after 48 hrs by SRB assay; type: functional; summary of the method: as §2
TK-10 = assay: Cytotoxicity against human TK10 cells after 48 hrs by SRB assay; type: functional; details: TK-10, 48 h
Summary of the method: (§4)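 NCI-60 panel, five doses at 1-log steps from 10−4 to 10−8 M. Cells grown in RPMI 1640 with 5% FBS and 2 mM L-glutamine, seeded at 5000–40 000 cells/well and preincubated 24 h. Tz plates were TCA-fixed at drug addition. Drug exposure 48 h at 37 °C, then TCA fixation, 0.4% SRB stain and absorbance at 515 nm. GI50 taken from percent growth relative to Tz and control.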

[11] = Potency index, ratio of sorafenib GI50 to test compound GI50 for human breast cancer cells; type: functional, Breast cancer cell; summary of the method: as §1
HUVEC = assay: Growth inhibition of HUVEC after 72 hrs by CellTiter-Glo assay; type: functional, cell-based; details: Homo sapiens; summary of the method: as §3
[12] = target: Tyrosine-protein kinase ABL1 (Homo sapiens) (UniProt P00519); details: at 0.5 µM
Chain of Tyrosine-protein kinase ABL1 (Homo sapiens) (P00519 whole entry): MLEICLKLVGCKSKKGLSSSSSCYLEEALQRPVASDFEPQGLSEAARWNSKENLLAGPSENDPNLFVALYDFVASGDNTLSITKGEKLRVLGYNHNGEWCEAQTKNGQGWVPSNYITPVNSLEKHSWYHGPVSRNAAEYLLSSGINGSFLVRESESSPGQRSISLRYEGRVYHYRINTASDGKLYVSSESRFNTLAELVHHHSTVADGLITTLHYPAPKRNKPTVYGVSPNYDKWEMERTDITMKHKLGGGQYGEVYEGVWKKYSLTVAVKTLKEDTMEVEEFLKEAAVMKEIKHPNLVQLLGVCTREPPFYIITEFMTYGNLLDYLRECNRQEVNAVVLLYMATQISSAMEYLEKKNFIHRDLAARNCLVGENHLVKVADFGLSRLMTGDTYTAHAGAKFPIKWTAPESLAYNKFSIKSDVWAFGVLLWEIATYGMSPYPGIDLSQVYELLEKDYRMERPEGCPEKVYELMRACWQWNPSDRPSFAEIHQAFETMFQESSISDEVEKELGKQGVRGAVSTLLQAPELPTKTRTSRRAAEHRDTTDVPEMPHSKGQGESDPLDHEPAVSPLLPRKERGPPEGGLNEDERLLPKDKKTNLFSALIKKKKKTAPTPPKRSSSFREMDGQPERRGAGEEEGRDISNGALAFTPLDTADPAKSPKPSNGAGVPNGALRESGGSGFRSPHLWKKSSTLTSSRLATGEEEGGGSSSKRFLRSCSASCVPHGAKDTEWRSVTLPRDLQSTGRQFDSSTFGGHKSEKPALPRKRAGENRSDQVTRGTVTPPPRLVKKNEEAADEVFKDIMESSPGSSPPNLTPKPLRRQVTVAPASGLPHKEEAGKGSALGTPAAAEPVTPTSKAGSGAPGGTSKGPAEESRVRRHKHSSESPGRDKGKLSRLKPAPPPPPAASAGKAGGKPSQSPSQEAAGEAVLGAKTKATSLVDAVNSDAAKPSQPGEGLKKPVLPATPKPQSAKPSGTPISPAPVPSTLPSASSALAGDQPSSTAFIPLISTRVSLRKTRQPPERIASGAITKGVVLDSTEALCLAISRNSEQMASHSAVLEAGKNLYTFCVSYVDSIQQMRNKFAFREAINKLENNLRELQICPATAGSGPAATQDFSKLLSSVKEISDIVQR

HCT-15 = assay: Cytotoxicity against human HCT15 cells after 48 hrs by SRB assay; type: functional; details: HCT-15, 48 h; summary of the method: as §2
[13] = Potency index, ratio of sunitinib TGI to test compound TGI for human renal cancer cells; type: functional, Renal cancer cell
PC-3 = assay: Cytotoxicity against human PC3 cells after 48 hrs by SRB assay; type: functional; details: PC-3, 48 h; summary of the method: as §2
OVCAR-4 = assay: Cytotoxicity against human OVCAR4 cells after 48 hrs by SRB assay; type: functional; details: OVCAR-4, 48 h; summary of the method: as §2
SW-620 = assay: Cytotoxicity against human SW620 cells after 48 hrs by SRB assay; type: functional; details: SW-620, 48 h; summary of the method: as §4
[14] = target: Vascular endothelial growth factor receptor 2 (Homo sapiens, UniProt P35968); details: at 10 µM
Chain of Vascular endothelial growth factor receptor 2 (P35968 whole entry): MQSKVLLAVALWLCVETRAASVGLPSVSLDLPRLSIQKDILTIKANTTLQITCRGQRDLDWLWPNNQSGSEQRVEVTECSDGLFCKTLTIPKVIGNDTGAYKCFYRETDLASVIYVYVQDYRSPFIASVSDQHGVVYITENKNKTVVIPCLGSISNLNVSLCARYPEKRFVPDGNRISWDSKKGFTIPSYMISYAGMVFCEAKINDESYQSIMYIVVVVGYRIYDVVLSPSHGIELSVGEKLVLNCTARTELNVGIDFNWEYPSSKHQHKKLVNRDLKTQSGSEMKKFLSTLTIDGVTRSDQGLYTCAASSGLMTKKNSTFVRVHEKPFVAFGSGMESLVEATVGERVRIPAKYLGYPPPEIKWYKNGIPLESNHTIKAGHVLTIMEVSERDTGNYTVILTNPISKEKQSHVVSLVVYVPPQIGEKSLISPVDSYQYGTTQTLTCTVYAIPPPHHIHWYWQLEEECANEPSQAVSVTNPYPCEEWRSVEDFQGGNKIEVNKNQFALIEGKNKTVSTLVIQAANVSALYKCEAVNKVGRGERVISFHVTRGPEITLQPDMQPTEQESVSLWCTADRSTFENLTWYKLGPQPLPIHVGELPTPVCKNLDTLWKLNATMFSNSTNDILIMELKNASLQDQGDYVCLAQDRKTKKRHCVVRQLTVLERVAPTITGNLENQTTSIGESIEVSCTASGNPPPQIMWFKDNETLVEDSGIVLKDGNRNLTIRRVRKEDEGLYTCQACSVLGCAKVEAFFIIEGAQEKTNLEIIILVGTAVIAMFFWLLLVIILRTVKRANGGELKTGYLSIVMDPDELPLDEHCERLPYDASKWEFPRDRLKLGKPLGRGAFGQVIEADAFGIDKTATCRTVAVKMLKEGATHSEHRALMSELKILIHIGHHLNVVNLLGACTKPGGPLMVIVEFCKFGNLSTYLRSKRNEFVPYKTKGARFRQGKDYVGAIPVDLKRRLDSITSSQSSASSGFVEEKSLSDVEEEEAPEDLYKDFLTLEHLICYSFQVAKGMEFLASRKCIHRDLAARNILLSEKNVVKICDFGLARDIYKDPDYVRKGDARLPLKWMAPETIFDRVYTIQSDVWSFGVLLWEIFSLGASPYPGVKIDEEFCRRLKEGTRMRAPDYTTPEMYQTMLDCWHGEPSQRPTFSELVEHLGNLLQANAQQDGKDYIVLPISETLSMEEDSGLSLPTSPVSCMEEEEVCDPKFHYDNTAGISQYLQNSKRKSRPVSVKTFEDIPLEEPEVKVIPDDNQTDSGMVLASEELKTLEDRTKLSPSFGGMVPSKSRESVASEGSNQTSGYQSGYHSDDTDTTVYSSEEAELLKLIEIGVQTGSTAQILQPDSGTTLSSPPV

NCI/ADR-RES [15] = assay: Potency index, ratio of sunitinib GI50 to test compound GI50 for human NCI-ADR-RES cells; type: functional; summary of the method: as §1
SF-268 = assay: Cytotoxicity against human SF268 cells after 48 hrs by SRB assay; type: functional; details: SF-268, 48 h; summary of the method: as §2
[16] = read-out: LC50 (the source's name)

In the case of `COc1cc2ncnc(Oc3ccc(NC(=O)Nc4ccc(CN5CCOCC5)c(C(F)(F)F)c4)c4ccccc34)c2cc1OC`, the RatioGI50 [1] is reported as 3.9 - 9.5, the GI50 (A498) is reported as 50 nM and the TGI (A498) is reported as 520 nM. For the same compound, the CC50 (A498; [16]) was 30.9 µM, the GI50 (MDA-MB-231) was 1150 nM and the TGI (MDA-MB-231) was 7.94 µM. For the same compound, the CC50 (MDA-MB-231; [16]) was 42.7 µM, the inhibition [2] was “Active” and the GI50 (NCI-H226) was 70 nM. The TGI (NCI-H226) was 13.8 µM, the CC50 (NCI-H226; [16]) was over 100 µM and the inhibition [3] was “Active”. It also gave a RatioGI50 (NCI/ADR-RES [4]) of 3.3, a GI50 (HOP-92) of 320 nM and a TGI (HOP-92) of 7.76 µM. For the same compound, the CC50 (HOP-92; [16]) was 91.2 µM, the GI50 (786-0) was 790 nM and the TGI (786-0) was 5.37 µM. For the same compound, the CC50 (786-0; [16]) was 26.9 µM, the IC50 (MDA-MB-435) was 2360 nM and the RatioGI50 [5] was 6.8. The inhibition [6] was “Active”, the GI50 (M14) was 950 nM and the TGI (M14) was 4.57 µM. The CC50 (M14; [16]) was 26.9 µM, the GI50 (OVCAR-5) was 1070 nM and the TGI (OVCAR-5) was 10.5 µM. It also gave a CC50 (OVCAR-5; [16]) of over 100 µM, a GI50 (NCI-H460) of 1410 nM and a TGI (NCI-H460) of 4.27 µM. For the same compound, the CC50 (NCI-H460; [16]) was 25.7 µM, the GI50 (SNB-75) was 1050 nM and the TGI (SNB-75) was 13.8 µM. For the same compound, the CC50 (SNB-75; [16]) was 38.9 µM, the inhibition [7] was “Active” and the RatioGI50 [8] was 5 - 7.7. For the same compound, the RatioGI50 [9] was 1.6 - 2.9, the RatioGI50 (Melanoma cell) was 1.6 - 2.9 and the RatioGI50 [10] was 1.5. It also gave a GI50 (SR) of 690 nM, a TGI (SR) of 5.37 µM and a CC50 (SR; [16]) of over 100 µM. It also gave a GI50 (TK-10) of 380 nM, a TGI (TK-10) of 5.89 µM and a CC50 (TK-10; [16]) of 35.5 µM. For the same compound, the RatioGI50 [11] was 3.9 - 9.5, the IC50 (HUVEC) was 630 nM and the inhibition [12] was “Active”. The GI50 (HCT-15) was 1000 nM, the TGI (HCT-15) was 5.13 µM and the CC50 (HCT-15; [16]) was 28.2 µM. The Ratio [13] was 3.2, the GI50 (PC-3) was 1780 nM and the TGI (PC-3) was 12.6 µM. The CC50 (PC-3; [16]) was over 100 µM, the GI50 (OVCAR-4) was 120 nM and the TGI (OVCAR-4) was 10.5 µM. For the same compound, the CC50 (OVCAR-4; [16]) was 35.5 µM, the GI50 (SW-620) was 1100 nM and the TGI (SW-620) was 11.8 µM. It also gave a CC50 (SW-620; [16]) of over 100 µM, an inhibition [14] of 97.8% and a RatioGI50 (NCI/ADR-RES [15]) of 6.9. The GI50 (SF-268) was 460 nM, the TGI (SF-268) was 15.8 µM and the CC50 (SF-268; [16]) was 79.4 µM.
